Entries after “also recorded” stand apart in the source; their conditions may differ. Like-named read-outs stand apart in the source and are kept apart here.
What was measured:
neurons = conditions: ref Levy and Lipton, 1990; cited from earlier work
NMDAR [1] = test: NMDA-induced ion currents, whole-cell voltage-clamp; assay type: cell-based, rat
NCXrev = test: NCXrev-mediated ion currents, voltage ramp whole-cell patch-clamp; assay type: cell-based, rat; conditions: 5 mM Ni2+, 10 μM KB-R7943, 10 μM MK801, 50 μM memantine, 50 μM AP-5
[2] = system: cultured hippocampal neurons; test: Glutamate-induced plasma membrane depolarization; assay type: cell-based, rat; conditions: Annine-6plus; 25 μM glutamate plus 10 μM glycine; 1 μM MK801, 50 μM memantine, 200 μM AP-5
Summary of the method: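 Rat P1 hippocampal neurons, glia-free, 12–14 DIV, in standard NaCl bath (pH 7.4). Loaded with 4 μM Annine-6plus for 5 min at room temperature; excitation 480 nm, emission >570 nm; F480 expressed as F/F0. Inhibitors in 0.2% DMSO. 142 mM KCl substituted for NaCl at end for full depolarization. Depolarization shown as % resting potential over time; mean ± s.e.m., n=3.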

[3] = system: NCXrev (reverse Na+/Ca2+ exchanger); test: Gramicidin-induced; assay type: cell-based, rat; conditions: for efficacy of inhibition of gramicidin-induced increase in [Ca2+]c / IC50: 5 μM gramicidin; for efficacy of inhibition of gramicidin-induced increase in [Ca2+]c: 1 μM MK801, 50 μM memantine, 200 μM AP-5 (Fig. 3); for IC50: read-out: IC50, inhibition of gramicidin-induced increase in [Ca2+]c, bath with 5 μM nifedipine and 1 mM ouabain, Suppl. Fig. 6
NMDAR [4] = test: NMDA-induced increase in [Ca2+]c, calcium imaging; assay type: cell-based, rat; conditions: for IC50: read-out: IC50, inhibition of NMDA-induced increases in [Ca2+]c
[5] = system: cultured hippocampal neurons; test: NMDA-induced plasma membrane depolarization; assay type: cell-based, rat; conditions: 30 μM NMDA plus 10 μM glycine; MK801 1 μM, memantine 10 μM, AP-5 20 μM; Suppl. Fig. 5
[6] = system: cultured hippocampal neurons; assay type: cell-based, rat
[7] = system: cultured hippocampal neurons; test: NMDA-induced increase in [Na+]c; assay type: cell-based, rat; conditions: MK801 1 μM, memantine 10 μM, AP-5 20 μM; Suppl. Fig. 4
[8] = system: cultured hippocampal neurons; test: Glutamate-induced increase in [Na+]c, fluorescence imaging; assay type: cell-based, rat; conditions: 25 μM glutamate plus 10 μM glycine; for effect on glutamate-induced increases in [Na+]c: SBFI, 1 μM MK801, 50 μM memantine, 200 μM AP-5; for effect on glutamate-induced increase in [Na+]c: Sodium Green, 10 μM EIPA, 10 μM MK801
[9] = system: cultured hippocampal neurons; test: NMDA-induced DCD, calcium imaging; assay type: cell-based, rat; conditions: 30 μM NMDA plus 10 μM glycine; MK801 1 μM, memantine 10 μM, AP-5 20 μM; Suppl. Fig. 3
[10] = system: cultured hippocampal neurons; conditions: CNQX 10–100 μM; ref Brustovetsky et al., 2011; cited from earlier work
NMDAR [11] = conditions: read-out: IC50, inhibition of NMDAR; ref Brustovetsky et al., 2011; cited from earlier work
forward mode of NCX = test: Forward mode of NCX; assay type: cell-based; conditions: authors' unpublished data
[12] = whole-cell voltage-clamp, Suppl. Fig. 2
[13] = rat cultured hippocampal neurons, Suppl. Fig. 1

Row | Compound | effect on NMDA-induced ion currents (NMDAR [1]; [12]) | effect on NCXrev-mediated ion currents (NCXrev) | effect on glutamate-induced plasma membrane depolarization [2] | efficacy of inhibition of gramicidin-induced increase in [Ca2+]c [3] | IC50 [3] [nM] | extent of inhibition of NMDA-induced increases in [Ca2+]c (NMDAR [4]; [13]) | IC50 (NMDAR [4]; [13]) [nM] | effect on plasma membrane depolarization induced by NMDA [5] | effect on glutamate-induced DCD [6] | effect on [Na+]c elevated after NMDA application [7] | effect on glutamate-induced increases in [Na+]c [8] | effect on DCD induced by NMDA [9] | effect on glutamate-induced increase in [Na+]c [8] | effect on forward mode of NCX (forward mode of NCX) | other results
1 | N[C@H](CCCP(=O)(O)O)C(=O)O [AP-5, D-(−)-2-Amino-5-phosphonopentanoic acid] | inhibited NMDA-induced ion currents | practically without effect | nor prevented | much less efficacious | 2800 ± 700 | completely inhibited | 2200 ± 30 | completely prevented | failed to prevent DCD; also recorded: failed to prevent or attenuate | significantly lowered | neither attenuated | completely prevented DCD |  |  | neuroprotection against glutamate excitotoxicity (neurons): only moderately effective
2 | N#Cc1cc2[nH]c(=O)c(=O)[nH]c2cc1[N+](=O)[O-] [CNQX, 6-cyano-7-nitroquinoxaline-2,3-dione] |  |  |  |  |  |  |  |  |  |  |  |  |  |  | effect on glutamate-induced DCD [10]: had no effect
3 | CCN(c1nc(N)c(C(=O)NC(=N)N)nc1Cl)C(C)C [EIPA, 5-(N-ethyl-N-isopropyl)amiloride] |  |  |  |  |  |  |  |  | failed to prevent or attenuate |  |  |  | significantly attenuated |  | effect on gramicidin-induced increase in [Ca2+]c ([3]; EIPA 10 μM, Suppl. Fig. 9): inhibited neither NMDAR nor NCXrev; effect on NMDA-induced increase in [Ca2+]c (NMDAR [4]; EIPA 10 μM, Suppl. Fig. 9): inhibited neither NMDAR nor NCXrev
4 | N=C(N)SCCc1ccc(OCc2ccc([N+](=O)[O-])cc2)cc1 [KB-R7943] |  | strongly attenuated |  |  |  |  |  |  | failed to prevent DCD |  |  |  |  |  | IC50 (NMDAR [11]): 13400 ± 3600 nM
5 | C[C@]12N[C@H](Cc3ccccc31)c1ccccc12 [MK801] | inhibited NMDA-induced ion currents | inhibited | nor prevented | very effectively inhibited | 500 ± 80 | completely inhibited | 200 ± 40 | completely prevented | completely prevented | significantly lowered | neither attenuated | completely prevented DCD | failed to prevent or diminish | not affected | 
6 | CC12CC3CC(C)(C1)CC(N)(C3)C2 [memantine] |  | inhibited | nor prevented | very effectively inhibited | 17100 ± 240 |  |  | completely prevented | completely prevented | significantly lowered | neither attenuated | completely prevented DCD |  | not affected | effect on NMDA-induced ion currents (NMDAR [1]): inhibited NMDA-induced ion currents; extent of inhibition of NMDA-induced increases in [Ca2+]c (NMDAR [4]): completely inhibited; IC50 (NMDAR [4]): 3600 ± 50 nM
